Target: T1, Muscarinic acetylcholine receptor M1 (Homo sapiens, UniProt P11229)
T1 sequence (P11229 whole entry): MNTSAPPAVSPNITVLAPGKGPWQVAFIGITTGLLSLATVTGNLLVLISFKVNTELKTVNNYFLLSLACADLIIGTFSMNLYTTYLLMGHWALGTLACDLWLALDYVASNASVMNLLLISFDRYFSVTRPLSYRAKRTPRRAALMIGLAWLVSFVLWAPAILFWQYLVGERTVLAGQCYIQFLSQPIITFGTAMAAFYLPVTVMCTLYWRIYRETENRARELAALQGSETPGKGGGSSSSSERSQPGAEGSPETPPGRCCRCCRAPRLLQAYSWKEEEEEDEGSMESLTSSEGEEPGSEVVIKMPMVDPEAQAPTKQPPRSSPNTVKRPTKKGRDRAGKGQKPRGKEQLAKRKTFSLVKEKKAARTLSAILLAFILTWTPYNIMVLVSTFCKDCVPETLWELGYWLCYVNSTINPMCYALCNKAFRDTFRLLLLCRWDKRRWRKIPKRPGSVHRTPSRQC
Experiment: Agonist activity at human muscarinic M1 acetylcholine receptor expressed CHO cells assessed as intracellular calcium mobilization after 1 hr by Fluo-4-AM based fluorescence assay
Assay type: functional, cell-based
In short: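 FlpInCHO cells stably expressing human M1 were seeded at 20000/well, grown 8 h at 37 °C in DMEM with 5% FBS, and serum-starved overnight. They were loaded 1 h at 37 °C with 1 μM Fluo-4-AM in HEPES Ca2+ buffer (0.5% BSA, 4 mM probenecid, pH 7.4). Modulator alone was added at 20 s and fluorescence was read at 485/520 nm over 100 s. Peak minus baseline was normalized to 100 μM ATP. Efficacy came from an operational model of allosteric agonism.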

| SMILES | EC50 |
| --- | --- |
| COc1ccc(Cn2cc(C(=O)O)c(=O)c3c(F)ccc(F)c32)cc1 | 0.0316 µM |

Target: T2, Muscarinic acetylcholine receptor M1 (Homo sapiens) (UniProt P11229)
T2 sequence (whole entry): T1 sequence (P11229 whole entry)
Experiment: Displacement of [3H]-NMS from human muscarinic M1 acetylcholine receptor expressed CHO cells after 4 hrs by scintillation counting
Assay type: cell-based
In short: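 Whole FlpInCHO cells stably expressing human M1 mAChR, 20000/well, grown 8 h at 37 °C then serum-starved overnight. Binding buffer 10 mM HEPES, 100 mM NaCl, 10 mM MgCl2, pH 7.4. […] Ice-cold 0.9% NaCl washes, scintillation counting. Curves fitted to allosteric ternary complex model giving pKB and log α.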

| pKb | SMILES |
| --- | --- |
| 4.63 | COc1ccc(Cn2cc(C(=O)NS(C)(=O)=O)c(=O)c3c(F)ccc(F)c32)cc1 |
| 5.32 | CCOC(=O)c1cn(Cc2ccc(-c3ccccc3)cc2)c2c(OC)ccc(F)c2c1=O |
| 5.13 | O=C(O)c1cn(CC2CCN(Cc3ccccc3)CC2)c2ccccc2c1=O |
| 4.73 | O=C(O)c1cn(-c2ccc(-c3ccccc3)cc2)c2ccccc2c1=O |
| 5.55 | O=C(O)c1cn(Cc2cccc(-c3ccccc3)c2)c2c(F)ccc(F)c2c1=O |
| 4.96 | NCC#Cc1ccc(Cn2cc(C(=O)O)c(=O)c3c(F)ccc(F)c32)cc1 |
| 3.75 | CCOC(=O)c1cn(Cc2ccc(-c3ccccc3)cc2)c2c(F)ccc(F)c2c1=O |
| 5.16 | CCOC(=O)c1cn(Cc2ccc(-c3ccccc3)cc2)c2cccc(OC)c2c1=O |
| 5.55 | O=C(O)c1cn(Cc2ccc(-c3ccccc3)cc2)c2c(F)ccc(O)c2c1=O |
| 4.7 | CC(C)(C)OC(=O)N1CCC(Cn2cc(C(=O)O)c(=O)c3ccccc32)CC1 |
| 5.84 | COc1ccc(F)c2c(=O)c(C(=O)O)cn(Cc3ccc(-c4ccccc4)cc3)c12 |
| 4.65 | COc1ccc(-n2cc(C(=O)O)c(=O)c3ccccc32)cc1 |
| 4.86 | COc1ccc(Cn2cc(C(=O)O)c(=O)c3c(F)ccc(OC)c32)cc1 |
| 5 | O=C(O)c1cn(Cc2ccccc2-c2ccccc2)c2c(F)ccc(F)c2c1=O |
| 4.97 | COc1ccc(Cn2cc(C(=O)N3CCOCC3)c(=O)c3c(F)ccc(F)c32)cc1 |
| 4.62 | COc1ccc(Cn2cc(C(=O)O)c(=O)c3c(OC)cccc32)cc1 |
| 4.97 | COc1ccc(Cn2cc(-c3nnn[nH]3)c(=O)c3c(F)ccc(F)c32)cc1 |
| 4.82 | CCOC(=O)c1cn(Cc2ccc(OC)cc2)c2c(OC)ccc(F)c2c1=O |

| pKb | SMILES |
| --- | --- |
| 5.12 | CCOC(=O)c1cn(Cc2ccc(OC)cc2)c2c(F)ccc(F)c2c1=O |
| 4.8 | COc1ccc(Cn2cc(C(=O)NO)c(=O)c3c(F)ccc(F)c32)cc1 |
| 4.82 | O=C(O)c1cn(CC2CCNCC2)c2ccccc2c1=O |
| 4.22 | CCOC(=O)c1cn(Cc2ccc(OC)cc2)c2cccc(OC)c2c1=O |
| 4.51 | CCOC(=O)c1cn(Cc2ccc(OC)cc2)c2c(OC)cccc2c1=O |
| 5.67 | COc1cccc2c1c(=O)c(C(=O)O)cn2Cc1ccc(-c2ccccc2)cc1 |
| 4.75 | COc1ccc(Cn2cc(C(=O)O)c(=O)c3cccc(OC)c32)cc1 |
| 4.66 | COc1ccc(Cn2cc(C#N)c(=O)c3c(F)ccc(F)c32)cc1 |
| 4.35 | COc1ccc(Cn2cc(C(=O)NC(C)=O)c(=O)c3c(F)ccc(F)c32)cc1 |
| 4.8 | COc1ccc(Cn2cc(C(=O)Nc3ccccc3)c(=O)c3c(F)ccc(F)c32)cc1 |
| 4.08 | CCOC(=O)c1cn(Cc2ccc(-c3ccccc3)cc2)c2c(OC)cccc2c1=O |
| 5.36 | O=C(O)c1cn(Cc2ccc(-c3ccccc3)cc2)c2c(F)ccc(F)c2c1=O |
| 5.71 | COc1cccc2c(=O)c(C(=O)O)cn(Cc3ccc(-c4ccccc4)cc3)c12 |
| 4.48 | COc1ccc(Cn2cc(C(=O)N(C)C)c(=O)c3c(F)ccc(F)c32)cc1 |
| 4.71 | COc1ccc(Cn2cc(C(=O)N3CCCCC3)c(=O)c3c(F)ccc(F)c32)cc1 |
| 4.66 | O=C(O)c1cn(CC2CCN(C(=O)Nc3ccccc3)CC2)c2ccccc2c1=O |
| 4.72 | COc1ccc(Cn2cc(C(=O)O)c(=O)c3ccccc32)cc1 |

| SMILES | pKb |
| --- | --- |
| COc1ccc(Cn2cc(C(=O)N[C@H]3CCCC[C@@H]3O)c(=O)c3c(F)ccc(F)c32)cc1 | 4.99 |
| COc1ccc(Cn2cc(C(N)=O)c(=O)c3c(F)ccc(F)c32)cc1 | 5.17 |
| COc1ccc(Cn2cc(C(=O)NN3CCCCC3)c(=O)c3c(F)ccc(F)c32)cc1 | 5.07 |
| CCNC(=O)c1cn(Cc2ccc(OC)cc2)c2c(F)ccc(F)c2c1=O | 5.78 |
| COc1ccc(Cn2cc(C(=O)O)c(=O)c3c(F)ccc(F)c32)cc1 | 4.96 |
| COc1ccc(Cn2cc(C(=O)NCCO)c(=O)c3c(F)ccc(F)c32)cc1 | 4.65 |
| CNC(=O)c1cn(Cc2ccc(OC)cc2)c2c(F)ccc(F)c2c1=O | 4.92 |
| COc1ccc(Cn2cc(C(=O)NCc3ccccc3)c(=O)c3c(F)ccc(F)c32)cc1 | 4.63 |

Target: T1, Muscarinic acetylcholine receptor M1
Experiment: Allosteric modulation of human muscarinic M1 acetylcholine receptor expressed CHO cells assessed as intracellular calcium mobilization after 1 hr by Fluo-4-AM based fluorescence assay
Assay type: functional, cell-based
In short: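 Cells were FlpInCHO-hM1, serum-starved overnight, then loaded 1 h at 37 °C with 1 μM Fluo-4-AM in Ca2+ buffer (pH 7.4, 4 mM probenecid). ACh titrations with or without increasing modulator concentrations were co-added at 20 s. Curves were fitted to an operational model of allosterism (αβ, τB). Experiments were done three to four times in duplicate.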

| SMILES | EC50 |
| --- | --- |
| COc1ccc(Cn2cc(C(=O)O)c(=O)c3c(F)ccc(F)c32)cc1 | 0.0316 µM |

From ChEMBL document CHEMBL2396522, “Synthesis and pharmacological profiling of analogues of benzyl quinolone carboxylic acid (BQCA) as allosteric modulators of the M1 muscarinic receptor” (J Med Chem, 2013)
